Measurements collected from several papers.
Lines come from different studies, so protocols differ.
Target: Myosin-IIIa (MYO3A, Homo sapiens, UniProt Q8NEV4)

CC1CCCN1c1nccc(-c2cnn3ncccc23)n1 (stereo not drawn)  remaining binding (binding; 1 µM): 100%
Nc1ncc2c(n1)-c1c([nH]c3ccc(C#CC4CC4)cc13)CCCC2  remaining binding (binding, competition with immobilised ligand; 1 µM): 91%
c1ccc(N2CCN(Cc3nc4ccccc4[nH]3)CC2)nc1  remaining binding (binding, competition with immobilised ligand; 1 µM): 100%
F[C@@H]1CCN(c2nccc(-c3cnn4ncccc34)n2)C1  remaining binding (binding; 1 µM): 93%
O=C(NCC1CCOCC1)c1n[nH]cc1NC(=O)c1c(F)cccc1F  remaining binding (binding, competition with immobilised ligand; 1 µM): 88%
CCCCN(CCCC)C(=O)CN1C[C@@H](c2cc(OC)c3c(c2)OCO3)[C@H](C(=O)O)[C@H]1CC(C)(C)CCC  remaining binding (cell-free assay, competition with immobilised ligand; 1 µM): 100%
Cc1cnc(Nc2ccc(C(=O)N3CCC(N4CCCC4)CC3)cc2)nc1-c1cc2ccccc2s1  remaining binding (binding, competition with immobilised ligand; 1 µM): 85%
CN(C)c1ncc(F)c(-c2cnn3ncccc23)n1  remaining binding (binding; 1 µM): 100%
FC(F)(F)Oc1cccc(-c2cnc3ccc(-c4ccncc4)nn23)c1  remaining binding (cell-free assay, competition with immobilised ligand; 5 µM): 82%
C=CC(=O)N1CCC(C(=O)NCC(=O)N2CCN(c3nc(-c4cnc(N)nc4C(F)F)nc(N4CCOCC4)n3)CC2)CC1  remaining binding (binding, competition with immobilised ligand; 1 µM): 100%
CN(c1nccc(-c2cnn3ncccc23)n1)C1CC1  remaining binding (binding; 1 µM): 77%
CNC(=O)[C@@H]1CC[C@@H](n2c(-c3ccc4cnccc4c3)nc3ccc(C(=O)NCc4cccc(C(N)=O)c4)cc32)C1  remaining binding (binding, competition with immobilised ligand; 1 µM): 100%
CCN1CCN(Cc2ccc(C(=O)Nc3ccc(C)c(Oc4ccc5c(c4)CC(=O)N5)c3)cc2C(F)(F)F)CC1  remaining binding (binding, competition with immobilised ligand; 1 µM): 100%
C[C@@H]1CN(c2cc(-c3nn(C)c4ccc(OC5(C)CC5)cc34)ncn2)C[C@H](C)O1  remaining binding (cell-free assay, competition with immobilised ligand; 1 µM): 100%
O=C(NCCCN1CCOCC1)c1ccc(Nc2nccc(-c3cc4ccccc4s3)n2)cc1  remaining binding (binding, competition with immobilised ligand; 1 µM): 87%
CS(=O)(=O)c1cc(C2(NC(=O)c3cncc4c3cnn4-c3ccc(F)cc3)CC2)ccn1  remaining binding (cell-free assay, competition with immobilised ligand; 1 µM): 85%
O=C(c1ccc(Nc2ncc(Cl)c(-c3cc4ccccc4s3)n2)cc1)N1CCC(N2CCCC2)CC1  remaining binding (binding, competition with immobilised ligand; 1 µM): 91%
c1cnn2ncc(-c3ccnc(N4CCC45COC5)n3)c2c1  remaining binding (binding; 1 µM): 55%
CCC(=N\O)/C(C)=C/c1ccc(F)cc1  remaining binding (cell-free assay, competition with immobilised ligand; 1 µM): 100%
N[C@@H]1CCN(c2nccc(-c3cnn4ncccc34)n2)C1  remaining binding (binding; 1 µM): 100%
O=C(NS(=O)(=O)c1ccc(NCC2CCOCC2)c([N+](=O)[O-])c1)c1ccc(N2CCN(Cc3ccc(C(F)(F)F)cc3-c3ccc(Cl)cc3)CC2)cc1Oc1cnc2[nH]ccc2c1  remaining binding (cell-free assay, competition with immobilised ligand; 1 µM): 85%
